According to paper PMC3771329 (Journal of the American Chemical Society, 2013):

How the values were obtained:
[1] = type: physicochemical; settings: after incubation with furin, buffer pH 7.5 with TCEP, 37 °C, 3 h
[2] = molecular target: furin (Homo sapiens, UniProt P09958); assay: Fluorescence spectrometry of probes incubated with and without furin; type: biochemical; settings: 2 μM probe, furin (100 pmol·U−1) buffer (100 mM HEPES, 1 mM CaCl2, pH 7.5) with 1 mM TCEP, 3 h, 37 °C; n=3
[3] = test system: MDA-MB-231 (furin-overexpressing) subcutaneous tumors; assay: Furin-like activity photoacoustic imaging in mice, MDA-MB-231 tumors; type: in vivo; settings: 25 nmol by tail vein; imaged every 15 min up to 60 min; n=4
Outline: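 Female nude (Nu/Nu) mice carried subcutaneous upper-thigh xenografts from 10 million MDA-MB-231 or LoVo cells, grown 3–4 weeks. Mice were under 2% isoflurane in oxygen with a tail-vein catheter. Tumors got an 11-min pre-scan at 740 nm. Test compound (25 nmol, diluted from DMSO stock into 150 μL sterile PBS) was given i.v. PA scans ran every 15 min for 1 h: 120 views, 100 pulses/view, 250 μm voxels, 3D back-projection reconstruction. Signal normalized to t=0; n=4/group, SD; two-sided paired t test.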

Chain of furin (P09958 108-595 limits assumed): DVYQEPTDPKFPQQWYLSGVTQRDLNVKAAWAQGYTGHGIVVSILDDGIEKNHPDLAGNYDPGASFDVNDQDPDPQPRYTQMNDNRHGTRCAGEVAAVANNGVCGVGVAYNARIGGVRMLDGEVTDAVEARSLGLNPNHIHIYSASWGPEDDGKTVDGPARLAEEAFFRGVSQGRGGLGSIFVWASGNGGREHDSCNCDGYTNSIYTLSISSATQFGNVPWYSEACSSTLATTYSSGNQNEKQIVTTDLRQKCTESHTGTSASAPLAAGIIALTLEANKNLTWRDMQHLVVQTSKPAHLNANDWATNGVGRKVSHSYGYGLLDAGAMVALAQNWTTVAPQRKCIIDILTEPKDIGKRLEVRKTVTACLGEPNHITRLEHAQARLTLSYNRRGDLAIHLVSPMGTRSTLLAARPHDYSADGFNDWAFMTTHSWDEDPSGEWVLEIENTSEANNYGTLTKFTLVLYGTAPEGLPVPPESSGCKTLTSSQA

| Substance | precipitation / water solubility of the oligomers formed with furin [1] | drop in fluorescence, incubated with furin relative to no furin added [2] | PA signal in MDA-MB-231 tumors after probe injection [3] |
| --- | --- | --- | --- |
| Ac-RVRRC(SEt)K(Atto740)-CABT [ESOR-PA01] | no precipitate was formed | 6 fold | – |
| Ac-RRRVC(SEt)K(Atto740)-CABT [ESOR-PA02] | – | no significant decrease | very low levels of PA signal |
